The results in this text go back to ChEMBL document CHEMBL3585273, “Discovery of Tricyclic Clerodane Diterpenes as Sarco/Endoplasmic Reticulum Ca(2+)-ATPase Inhibitors and Structure-Activity Relationships” (J Nat Prod, 2015).

Experiment [1] concerns the target T1, Sarcoplasmic/endoplasmic reticulum calcium ATPase 1 (Oryctolagus cuniculus, UniProt P04191). As to the kind of experiment: Binding affinity to rabbit hind leg muscle SERCA1a by pyruvate kinase and lactate dehydrogenase coupled assay. An outline of the steps:
(§1)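 Rabbit skeletal muscle SR-purified SERCA1a (1 mg/mL) equilibrated in E2 state: 1 mM EGTA, 1 mM Mg2+, 10 mM Tes pH 7.5, 100 mM KCl. 10 μg protein plus compound (1.25–100 μM) preincubated 5 min at 23 °C in ATP-regenerating medium (0.1 mM Ca2+, 1 mM PEP, pyruvate kinase, lactate dehydrogenase, 0.175 mM NADH). Started with 5 mM Mg-ATP; A340 read over 6 min; three repeats.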

Experiment [2] deals with T1, Sarcoplasmic/endoplasmic reticulum calcium ATPase 1. Kind of experiment: Binding affinity to rabbit skeletal muscle SERCA1a preincubated for 5 mins followed by Mg-ATP addition measured over 6 mins by spectrophotometric analysis. An outline of the steps: as §1
Experiment [3] relates to CCRF-CEM. As to the kind of experiment: Cytotoxicity against human CCRF-CEM cells assessed as cell viability after 24 hrs by MTT assay. It is filed as functional, cell-based. An outline of the steps:
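Human acute lymphoblastic leukemia CCRF-CEM cells seeded at 4 × 10^4 cells/well and exposed 24 h to a range of compound concentrations. Viability read by MTT. Doxorubicin served as positive control and 0.1% DMSO as solvent control. IC50 derived by nonlinear regression. Data are means ± SD of three independent experiments.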
Background: Formazan colour is commonly taken as a measure of viable cells.

For experiment [4], the species on record is Sus scrofa. Kind of experiment: Inhibition of pig kidney outer medulla Na+,K+-ATPase at 50 uM relative to control. An outline of the steps: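 Purified pig kidney outer medulla Na+,K+-ATPase membranes. Steady-state activity at 37 °C in 130 mM NaCl, 20 mM KCl, 4 mM MgCl2, 3 mM ATP, 20 mM histidine pH 7.4. Read-out is phosphate liberation, with 1 mM ouabain as the nonspecific ATPase blank. Compounds tested over 1–50 μM.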

Experiment [5] is described as follows: Inhibition of Wistar rat stomach H+,K+-ATPase after 1 hr.

T1 sequence (P04191 whole entry): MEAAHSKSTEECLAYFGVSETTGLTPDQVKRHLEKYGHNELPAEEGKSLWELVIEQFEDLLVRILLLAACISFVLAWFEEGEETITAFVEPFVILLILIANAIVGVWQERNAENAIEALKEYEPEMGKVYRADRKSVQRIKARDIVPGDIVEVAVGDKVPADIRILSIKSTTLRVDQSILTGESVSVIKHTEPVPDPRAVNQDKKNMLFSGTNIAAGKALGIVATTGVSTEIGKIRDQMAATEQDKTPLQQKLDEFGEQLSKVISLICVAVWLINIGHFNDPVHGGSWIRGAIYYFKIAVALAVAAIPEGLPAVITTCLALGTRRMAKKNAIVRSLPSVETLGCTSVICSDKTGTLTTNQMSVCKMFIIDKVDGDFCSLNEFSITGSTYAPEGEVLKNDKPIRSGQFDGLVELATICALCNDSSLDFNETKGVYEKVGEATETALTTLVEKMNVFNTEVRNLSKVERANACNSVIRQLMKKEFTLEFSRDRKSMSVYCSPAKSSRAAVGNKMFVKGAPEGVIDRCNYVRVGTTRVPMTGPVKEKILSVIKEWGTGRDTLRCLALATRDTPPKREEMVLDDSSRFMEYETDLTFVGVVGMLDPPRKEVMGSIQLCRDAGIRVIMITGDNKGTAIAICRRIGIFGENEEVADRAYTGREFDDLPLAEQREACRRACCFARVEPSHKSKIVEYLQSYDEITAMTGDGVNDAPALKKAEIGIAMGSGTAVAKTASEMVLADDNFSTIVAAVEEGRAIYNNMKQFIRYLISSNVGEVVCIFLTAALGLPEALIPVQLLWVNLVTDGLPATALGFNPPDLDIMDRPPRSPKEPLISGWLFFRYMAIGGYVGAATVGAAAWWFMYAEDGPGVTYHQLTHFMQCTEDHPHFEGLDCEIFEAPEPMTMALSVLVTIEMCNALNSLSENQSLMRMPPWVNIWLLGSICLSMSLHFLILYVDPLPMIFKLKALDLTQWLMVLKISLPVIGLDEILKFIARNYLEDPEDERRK

A word on the Kd: it is a measure of binding affinity in units of concentration. Turning to `C[C@H](C[C@H](O)[C@H]1OC1(C)C)C1=C2C[C@H](O)[C@H]3[C@@]4(C)CCC(=O)C(C)(C)[C@@H]4CC[C@]3(C)[C@@]2(C)CC1` [ALISOL B], in experiment [1], the Kd is 27 µM.

In the case of `C=CC(=C)CC[C@]1(C)[C@H](C)C[C@H](O)[C@@]23C(=C[C@@H](OC(=O)/C=C/c4ccccc4)C[C@@H]12)[C@@H](OC(C)=O)O[C@H]3OC(C)=O`, in experiment [2], the Kd worked out at 32.1 µM. One may read the IC50 as the concentration that gives 50% inhibition. As a reminder, the inhibition is the change of the read-out against control, counted positive when it falls. High values mean a response far below the control, low ones a response near the control. As for `C=C/C(C)=C/C[C@]1(C)[C@H](C)C[C@H](O)[C@@]23C(=C[C@H](OC(=O)c4ccc(O)cc4)C[C@@H]12)[C@@H](OC(C)=O)O[C@H]3OC(C)=O` [CASEARBORIN D], in experiment [3], the IC50 worked out at 1.1 µM. The Kd in experiment [2] stood at 2 µM. The compound also registered an inhibition in experiment [4] of 23.8%. For `C=C/C(C)=C/C[C@]1(C)[C@H](C)CC[C@@]23C(=CC(=O)C[C@@H]12)[C@@H](OC(C)=O)O[C@H]3OC(C)=O`, the Kd in experiment [2] worked out at 96.5 µM. Still for that read-out and setting: under `C=CC(=C)CC[C@]1(C)[C@H](C)C[C@H](OC(=O)/C=C/c2ccccc2)[C@@]23C(=C[C@H](O)C[C@@H]12)[C@@H](OC(C)=O)O[C@H]3OC(C)=O` stands 48.1 µM; under `C=CC(=C)[C@H](O)C[C@]1(C)[C@H](C)C[C@H](OC(=O)CC(O)CCCCCCCCC)[C@@]23C(=C[C@H](O)C[C@@H]12)[C@@H](OC(C)=O)O[C@H]3OC(C)=O` (stereo partly drawn), 31.5 µM.

For the compound IVERMECTIN, in experiment [5], half-maximal inhibition (IC50) required 7.59 µM. As for `C=C/C(C)=C/C[C@]1(C)[C@H](C)[C@@H](O)[C@H](O)[C@@]23C(=C[C@H](OC)C[C@@H]12)[C@@H](O)O[C@H]3O`, in experiment [3], the IC50 worked out at 4.3 µM. Also, in experiment [2], the Kd is more than 100 µM. Moreover, the inhibition in experiment [4] was 6.55%. The like results for `C=C/C(C)=C/C[C@]1(C)[C@H](C)[C@@H](OC(=O)CCC)[C@H](O)[C@@]23C(=C[C@H](OC)C[C@@H]12)[C@@H](OC(=O)CCC)O[C@H]3OC(C)=O` were, in that order, 0.7 µM, 10.1 µM and 4.41%. On to `C[C@H]1O[C@@H](O[C@H]2CC[C@@]3(C)[C@@H](CC[C@]4(C)[C@@H]3C=C[C@]35OC[C@@]6(CCC(C)(C)C[C@H]63)[C@H](O)C[C@]54C)[C@]2(C)CO)[C@H](O)[C@@H](O[C@@H]2O[C@H](CO)[C@@H](O)[C@H](O)[C@H]2O)[C@@H]1O`, for which the Kd in experiment [1] stood at 50 µM. Turning to `C=CC(=C)CC[C@]1(C)[C@H](C)CC[C@@]23C(C[C@H](OC(C)=O)C[C@@H]12)[C@@H](OC(C)=O)O[C@H]3OC(C)=O` (stereo partly drawn), the IC50 in experiment [3] turned out to be 12 µM. Also, the dissociation constant Kd in experiment [2] came to 103 µM. `CC(=O)O[C@H]1O[C@@H](OC(C)=O)[C@]23C1=C[C@H](O)C[C@H]2[C@](C)(CCC1=CCOOC1)[C@H](C)C[C@@H]3OC(=O)/C=C/c1ccccc1`: in experiment [2], the Kd is 22.3 µM. As for `C=CC(=C)CC[C@]1(C)[C@H](C)C[C@H](OC(=O)CC(O)CCCCCCCCC)[C@@]23C(=C[C@H](O)C[C@@H]12)[C@@H](OC(C)=O)O[C@H]3OC(C)=O` (stereo partly drawn), the Kd in experiment [2] came out at 7.5 µM. Further, the inhibition in experiment [4] came to 26.3%. `C=C/C(C)=C/C[C@]1(C)[C@H](C)C[C@H](OC(C)=O)[C@@]23C(=C[C@H](OC(=O)c4ccc(O)cc4)C[C@@H]12)[C@@H](OC(C)=O)O[C@H]3OC(C)=O`: the IC50 in experiment [3] amounted to 1.2 µM. Moreover, the Kd in experiment [2] stood at 20.1 µM.
